Experimental data as given in PubChem BioAssay AID624066 (The Scripps Research Institute Molecular Screening Center, 2012).
“And” between values parts separate entries of the source, which are not always exact repeats. Identical values can stand only once. The source made the active and inactive calls.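 Rule for the calls: active = IC50 of 10 µM or lower; inactive = IC50 above 10 µM.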

Molecular target: Insulin-degrading enzyme (Homo sapiens) (UniProt P14735)
Assay: IDE inhibitors with FRET1 peptide substrate, late-stage follow-up, artefact control for IDE inhibitor project, biochemical, fluorogenic FRET1 peptide, fluorescence, powder samples (AID 624066)
Settings: recombinant IDE
Summary of the method: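 assay system = wild-type recombinant insulin-degrading enzyme, purified | input = IDE at 1 nM final, roughly EC80 | detection = fluorescence intensity at 385 nm emission, 335 nm excitation | replication = triplicate | compound dosing = 10-point semilog series from nominal 100 µM, 1% DMSO final | incubation = continuous kinetic reading every 2 min over 2 h at 22 °C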

Sequence of Insulin-degrading enzyme (Homo sapiens) (P14735 whole entry, looked up): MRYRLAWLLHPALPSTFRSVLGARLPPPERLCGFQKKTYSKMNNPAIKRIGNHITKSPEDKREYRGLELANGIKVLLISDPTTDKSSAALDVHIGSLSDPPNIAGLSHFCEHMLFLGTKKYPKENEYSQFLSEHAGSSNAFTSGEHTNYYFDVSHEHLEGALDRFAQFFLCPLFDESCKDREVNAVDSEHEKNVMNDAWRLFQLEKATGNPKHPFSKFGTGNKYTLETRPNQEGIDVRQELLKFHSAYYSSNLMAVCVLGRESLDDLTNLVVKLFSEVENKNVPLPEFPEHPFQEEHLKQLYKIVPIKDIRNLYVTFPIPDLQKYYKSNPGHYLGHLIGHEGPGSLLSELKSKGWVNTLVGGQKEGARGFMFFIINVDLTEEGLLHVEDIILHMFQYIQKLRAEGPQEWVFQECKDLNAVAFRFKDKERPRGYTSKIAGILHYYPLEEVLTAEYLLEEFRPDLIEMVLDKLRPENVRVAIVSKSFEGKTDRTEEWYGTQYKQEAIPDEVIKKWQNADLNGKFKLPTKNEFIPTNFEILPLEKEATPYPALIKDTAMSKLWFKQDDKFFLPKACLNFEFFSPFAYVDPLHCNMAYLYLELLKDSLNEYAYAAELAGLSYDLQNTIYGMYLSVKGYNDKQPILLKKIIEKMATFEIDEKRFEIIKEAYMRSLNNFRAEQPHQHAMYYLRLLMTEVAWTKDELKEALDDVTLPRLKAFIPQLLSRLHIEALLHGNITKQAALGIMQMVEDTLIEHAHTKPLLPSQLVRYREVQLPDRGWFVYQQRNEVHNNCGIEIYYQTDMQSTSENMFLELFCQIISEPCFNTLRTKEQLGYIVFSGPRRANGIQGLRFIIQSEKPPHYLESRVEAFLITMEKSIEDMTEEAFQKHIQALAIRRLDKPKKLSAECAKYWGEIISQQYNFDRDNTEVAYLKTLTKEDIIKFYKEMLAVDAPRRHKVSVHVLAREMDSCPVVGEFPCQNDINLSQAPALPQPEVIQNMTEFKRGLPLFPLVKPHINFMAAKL

Row | SMILES | IC50
1 | O=C(C1CC1)N1CCN(c2ccnc3cc(Cl)ccc23)CC1 | > 100 µM (inactive)
2 | O=C(CSc1nnc(-c2cccc(Cl)c2)n1Cc1ccco1)c1ccc2ccccc2c1 | > 100 µM (inactive)
3 | Cc1nc(-c2cccnc2)sc1C(=O)Nc1cccc(C(F)(F)F)c1 | > 100 µM (inactive)
4 | COc1cccc(-c2nnc(SCc3nc4ccccc4[nH]3)n2Cc2ccco2)c1 | 6.4 µM
5 | Cc1ccc(-c2nc(C(=O)Nc3cccc(C(F)(F)F)c3)cs2)cc1 | > 100 µM (inactive)
6 | COc1ccc(C(=O)N2CCCN(C(=O)C3COc4ccccc4O3)CC2)cc1OC (stereo unspecified) | > 10 µM (inactive)
7 | O=C(c1ccc2c(c1)OCCO2)N1CCN(C(=O)C2COc3ccccc3C2)CC1 (stereo unspecified) | > 10 µM (inactive)
8 | O=C(Nc1cccc(C(F)(F)F)c1)c1csc(Cc2cccc(C(F)(F)F)c2)n1 | > 100 µM (inactive)
9 | O=c1c2ccccc2sn1-c1cc(S(=O)(=O)N2CCOCC2)ccc1N1CCOCC1 | 0.2 µM
10 | Cc1ccc(C)c(N2C(=N)S/C(=C\c3ccc(-c4ccccc4C(=O)O)o3)C2=O)c1 | inactive
11 | Nc1c(C(=O)Nc2nccs2)sc2nc(-c3cccs3)cc(C(F)(F)F)c12 | > 100 µM (inactive)
12 | COc1ccc(C(=O)N2CCCN(C(=O)C3COc4ccccc4C3)CC2)cc1OC (stereo unspecified) | > 10 µM (inactive)
13 | COc1cc(/C=C2\SC(=S)N(NC(C)=O)C2=O)ccc1OC(=O)c1ccco1 | > 10 µM (inactive)
14 | Cn1c(SCc2nc3ccccc3[nH]2)nnc1-c1cccc(Cl)c1 | > 100 µM (inactive)
15 | O=C(c1ccc2c(c1)OCCO2)N1CCN(C(=O)C2CCc3ccccc3O2)CC1 (stereo unspecified) | > 10 µM (inactive)
16 | COc1ccc(-c2nc(C(=O)Nc3cccc(C(F)(F)F)c3)cs2)cc1 | > 100 µM (inactive)
17 | O=C(c1ccc2c(c1)OCO2)N1CCN(C(=O)C2COc3ccccc3O2)CC1 (stereo unspecified) | > 10 µM (inactive)
18 | O=C(Nc1cccc(C(F)(F)F)c1)c1csc(-c2cccc(C(F)(F)F)c2)n1 | > 100 µM (inactive)
19 | O=C(Nc1cccc(C(F)(F)F)c1)c1csc(-c2ccncc2)n1 | 5 µM
20 | O=C(c1ccc2c(c1)OCO2)N1CCN(C(=O)[C@H]2COc3ccccc3O2)CC1 | > 10 µM (inactive)
21 | O=C(CSc1nnc(-c2cccc(Cl)c2)n1Cc1ccco1)Nc1ccccc1C(F)(F)F | > 100 µM (inactive)
22 | CC(Sc1nnc(-c2cccnc2)n1-c1ccccc1F)C(=O)N1CCCc2ccccc21 (stereo unspecified) | > 100 µM (inactive)
23 | O=C(c1ccc2c(c1)OCO2)N1CCCN(C(=O)C2COc3ccccc3O2)CC1 (stereo unspecified) | > 10 µM (inactive)
24 | O=C(c1ccc2c(c1)OCCO2)N1CCCN(C(=O)C2COc3ccccc3C2)CC1 (stereo unspecified) | > 10 µM (inactive)
25 | Cc1c(CCC(=O)NCCCn2ccnc2)c(=O)oc2cc3oc4c(c3cc12)CCCC4 | 5 µM
26 | COc1ccc(C(=O)N2CCN(C(=O)C3COc4ccccc4C3)CC2)cc1OC (stereo unspecified) | > 10 µM (inactive)

Row | SMILES | IC50
27 | COc1ccc(NC(=O)CSc2nnc(CN3CCOCC3)n2C)cc1Cl | > 100 µM (inactive)
28 | O=C(c1ccc2c(c1)OCO2)N1CCN(C(=O)C2CCc3ccccc3O2)CC1 (stereo unspecified) | > 10 µM (inactive)
29 | O=C(c1ccc2c(c1)OCO2)N1CCN(C(=O)[C@@H]2COc3ccccc3O2)CC1 | > 10 µM (inactive)
30 | Clc1cccc(-c2nnc(SCc3nc4ccccc4[nH]3)n2-c2ccccc2)c1 | inactive
31 | COc1ccc(C(=O)N2CCCN(C(=O)C3CCc4ccccc4O3)CC2)cc1OC (stereo unspecified) | > 10 µM (inactive)
32 | O=C(c1ccc2c(c1)OCCO2)N1CCCN(C(=O)C2COc3ccccc3O2)CC1 (stereo unspecified) | > 10 µM (inactive)
33 | O=C(O)c1ccccc1NS(=O)(=O)c1cccc(-n2sc3ccccc3c2=O)c1 | 5 µM
34 | Cn1c(=O)c(C(=O)CN2CCCc3ccccc32)c(N)n(Cc2ccccc2)c1=O | 0.4 µM
35 | CCN(CC)c1ccc(/C=C2\C(=N)N3N=C(CC(=O)N4CCOCC4)SC3=NC2=O)cc1 | > 100 µM (inactive)
36 | O=C(c1ccc2c(c1)OCCO2)N1CCCN(C(=O)C2CCc3ccccc3O2)CC1 (stereo unspecified) | > 10 µM (inactive)
37 | COc1ccc(C(=O)N2CCN(C(=O)C3COc4ccccc4O3)CC2)cc1OC (stereo unspecified) | 1.2 µM and > 10 µM (inactive) and > 100 µM (inactive)
38 | O=C(CSc1nnc(-c2cccc(Cl)c2)n1Cc1ccco1)Nc1ccc2c(c1)OCCO2 | > 100 µM (inactive)
39 | O=C(c1ccc2c(c1)OCO2)N1CCN(C(=O)C2COc3ccccc3C2)CC1 (stereo unspecified) | > 10 µM (inactive)
40 | O=C(Nc1cccc(C(F)(F)F)c1)c1csc(-c2ccccc2)n1 | > 100 µM (inactive)
41 | O=C(c1ccc2c(c1)OCO2)N1CCCN(C(=O)C2COc3ccccc3C2)CC1 (stereo unspecified) | > 10 µM (inactive)
42 | COc1ccc(C(=O)N2CCN(C(=O)C3CCc4ccccc4O3)CC2)cc1OC (stereo unspecified) | > 10 µM (inactive)
43 | O=C(Nc1cc(C(F)(F)F)cc(C(F)(F)F)c1)c1csc(-c2ccncc2)n1 | > 100 µM (inactive)
44 | Cc1cccc(-c2nnc(SCc3nc4ccccc4[nH]3)n2Cc2ccco2)c1 | 9 µM and 6.4 µM
45 | Cc1ccc(NC(=O)CSc2nnc(-c3cccc(Cl)c3)n2Cc2ccco2)c(C)c1 | > 100 µM (inactive)
46 | CCOc1ccc2[nH]c3c(N4CCN(C(=O)c5ccco5)CC4)ncnc3c2c1 | inactive
47 | O=C(c1ccc2c(c1)OCCO2)N1CCN(C(=O)C2COc3ccccc3O2)CC1 (stereo unspecified) | > 10 µM (inactive)
48 | O=C(CSc1nnc(-c2cccc(Cl)c2)n1Cc1ccco1)Nc1ccc2cn[nH]c2c1 | > 100 µM (inactive)
49 | O=C(c1ccc2c(c1)OCO2)N1CCCN(C(=O)C2CCc3ccccc3O2)CC1 (stereo unspecified) | > 10 µM (inactive)
50 | Clc1cccc(-c2nnc(SCc3nc4ccccc4[nH]3)n2Cc2ccco2)c1 | 5 µM
51 | O=C(Nc1ccc2oc(-c3cccnc3)nc2c1)c1ccc2c(c1)OCCO2 | > 100 µM (inactive)
